Results as given in ChEMBL document CHEMBL3046951, “Volatile constituents from the leaves of Callicarpa japonica Thunb. and their antibacterial activities” (2004).

How the values were obtained:
Assay type in all cases: functional
[1] = system: Escherichia coli; assay: Antimicrobial activity against Escherichia coli O157:H7 ATCC 43894 assessed as growth inhibition rate at 9.84 mg/l after 72 hr by spectrophotometry; conditions: O157:H7 ATCC 43894, 72 h, read-out: GI
Method in brief: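 Authentic volatiles (>95% purity; 2,4-heptadienal 90%) tested against 18 h subcultures. Growth media: E. coli O157:H7 and S. aureus in tryptic soy broth at 37 °C; L. monocytogenes in tryptic soy broth at 30 °C; V. parahaemolyticus in tryptic soy broth + 3% NaCl at 37 °C; S. typhimurium in nutrient broth at 30 °C. Bioscreen C OD every 24 h for 72 h versus 10% Tween 80 control.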

[2] = system: Staphylococcus aureus; assay: Antimicrobial activity against Staphylococcus aureus ATCC 25923 assessed as growth inhibition rate at 9.84 mg/l after 72 hr by spectrophotometry; conditions: ATCC 25923, 72 h, read-out: GI
[3] = system: Vibrio parahaemolyticus; assay: Antimicrobial activity against Vibrio parahaemolyticus ATCC 33844 assessed as growth inhibition rate at 9.84 mg/l after 72 hr by spectrophotometry; conditions: ATCC 33844, 72 h, read-out: GI
[4] = system: Listeria monocytogenes; assay: Antimicrobial activity against Listeria monocytogenes ATCC 19111 assessed as growth inhibition rate at 9.84 mg/l after 72 hr by spectrophotometry; conditions: ATCC 19111, 72 h, read-out: GI
Method in brief: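 Pure volatile compounds (>95% purity) tested on Listeria monocytogenes ATCC 19111 in tryptic soy broth at 30 °C. Inoculum: 24 h culture subcultured (0.1 mL into 9.9 mL broth) and grown 18 h. Growth followed by Bioscreen C optical density every 24 h for 72 h against a 10% Tween 80 control.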

[5] = system: Bacillus cereus; assay: Antimicrobial activity against Bacillus cereus ATCC 11778 assessed as growth inhibition rate at 9.84 mg/l after 72 hr by spectrophotometry; conditions: ATCC 11778, 72 h, read-out: GI
Method in brief: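 Pure volatile compounds (>95% purity) from the leaf extract were tested against B. cereus grown at 30 °C in nutrient broth from an 18 h subculture. Optical density was read in a Bioscreen C every 24 h over 72 h, and activity was compared with a 10% Tween 80 control.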

[6] = system: Salmonella typhimurium; assay: Antimicrobial activity against Salmonella enterica subsp. enterica serovar Typhimurium ATCC 14028 assessed as growth inhibition rate at 9.84 mg/l after 72 hr by spectrophotometry; conditions: ATCC 14028, 72 h, read-out: GI

With `CCCCCCO` [1-HEXANOL] as the compound, how does the inhibition of growth at 9.84 µg/mL [1] read?
Its inhibition of growth at 9.84 µg/mL is 16.9%.

And the inhibition of growth at 9.84 µg/mL [2]?
Its inhibition of growth at 9.84 µg/mL is 6.9%.

What about the inhibition of growth at 9.84 µg/mL [3] of the same compound?
The inhibition of growth at 9.84 µg/mL was 27.1%.

And the inhibition of growth at 9.84 µg/mL [4]?
The inhibition of growth at 9.84 µg/mL was 4.2%.

And the inhibition of growth at 9.84 µg/mL [5]?
The inhibition of growth at 9.84 µg/mL was 3.6%.

And the inhibition of growth at 9.84 µg/mL [6]?
Its inhibition of growth at 9.84 µg/mL is 23.3%.
